Reference: ChEMBL document CHEMBL5724801, “EUbOPEN Chemogenomics Library - Multiplex” (2024)
Values joined by “and” are separate entries in the source; they are usually repeats but may differ in a detail not shown here. Equal entries are not always repeated.

System: Fibroblast
Assay: Multiplex assay against human fibroblast
Type: toxicity, cell-based
In short: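 Four dyes were applied at seeding to live cells: Hoechst33342, BioTracker Green Microtubule Cytoskeleton Dye, MitoTracker Red and Annexin V Alexa Fluor 680. Imaging after compound addition used a CQ1 microscope at 37°C and 5% CO2. CellPathfinder machine-learning gating then sorted cells into Hoechst high-intensity objects or normal cells, normal cells into healthy, pyknosed or fragmented nuclei, and pyknosed cells into mitotic or apoptotic, with tubulin, mitochondrial-mass and membrane-permeability phenotypes given as per cents of healthy-nucleus cells.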

[1] = 12 h, 1 µM, compound concentration 1 uM
[2] = 12 h, 10 µM, compound concentration 10 uM
[3] = 24 h, 1 µM, compound concentration 1 uM
[4] = 24 h, 10 µM, compound concentration 10 uM
[5] = 48 h, 1 µM, compound concentration 1 uM
[6] = 48 h, 10 µM, compound concentration 10 uM

Cl.c1ccc2c(c1)CCC[C@H]2Nc1nc2ccccc2[nH]1 was tested, and the “Population Apoptotic (%)” value [1] was 11.32% and 10.42%, the “Population Fragmented Nuclei (%)” value [1] was 9.36% and 5.1% and the “Population Healthy Nuclei (%)” value [1] was 64.53% and 70.41%. For the same compound, the “Population Hoechst High Intensity Objects (%)” value [1] was 0%, the “Population Membrane Permeable-Phenotype (%)” value [1] was 6.11% and 2.17% and the “Population Mitochondria Different-Phenotype (%)” value [1] was 6.87% and 9.42%. The “Population Mitotic Cells (%)” value [1] was 88.68% and 89.58%, the “Population Normal (%)” value [1] was 100% and the “Population Pyknosed Nuclei (%)” value [1] was 26.11% and 24.49%. For the same compound, the “Population Tubulin-Different-Phenotype (%)” value [1] was 18.32% and 18.12%, the “Total Cell Count” value [1] was 203 and 196 and the “Population Apoptotic (%)” value [2] was 5% and 13.89%. The “Population Fragmented Nuclei (%)” value [2] was 8.94% and 7.57%, the “Population Healthy Nuclei (%)” value [2] was 46.37% and 72.97% and the “Population Hoechst High Intensity Objects (%)” value [2] was 0%. The “Population Membrane Permeable-Phenotype (%)” value [2] was 8.43% and 2.96%, the “Population Mitochondria Different-Phenotype (%)” value [2] was 10.84% and 15.56% and the “Population Mitotic Cells (%)” value [2] was 95% and 86.11%. The “Population Normal (%)” value [2] was 100%, the “Population Pyknosed Nuclei (%)” value [2] was 44.69% and 19.46% and the “Population Tubulin-Different-Phenotype (%)” value [2] was 24.1% and 30.37%. For the same compound, the “Total Cell Count” value [2] was 179 and 185, the “Population Apoptotic (%)” value [3] was 11.36% and 6.25% and the “Population Fragmented Nuclei (%)” value [3] was 6.72% and 4.74%. The “Population Healthy Nuclei (%)” value [3] was 74.79% and 78.42%, the “Population Hoechst High Intensity Objects (%)” value [3] was 0% and the “Population Membrane Permeable-Phenotype (%)” value [3] was 4.49% and 2.01%. For the same compound, the “Population Mitochondria Different-Phenotype (%)” value [3] was 8.43% and 5.37%, the “Population Mitotic Cells (%)” value [3] was 88.64% and 93.75% and the “Population Normal (%)” value [3] was 100%. The “Population Pyknosed Nuclei (%)” value [3] was 18.49% and 16.84%, the “Population Tubulin-Different-Phenotype (%)” value [3] was 17.98% and 10.07% and the “Total Cell Count” value [3] was 238 and 190. For the same compound, the “Population Apoptotic (%)” value [4] was 6.56% and 11.11%, the “Population Fragmented Nuclei (%)” value [4] was 8.38% and 10.7% and the “Population Healthy Nuclei (%)” value [4] was 57.54% and 74.87%. For the same compound, the “Population Hoechst High Intensity Objects (%)” value [4] was 0%, the “Population Membrane Permeable-Phenotype (%)” value [4] was 2.91% and 1.43% and the “Population Mitochondria Different-Phenotype (%)” value [4] was 13.59% and 7.86%. The “Population Mitotic Cells (%)” value [4] was 93.44% and 88.89%, the “Population Normal (%)” value [4] was 100% and the “Population Pyknosed Nuclei (%)” value [4] was 34.08% and 14.44%. For the same compound, the “Population Tubulin-Different-Phenotype (%)” value [4] was 35.92% and 30.71%, the “Total Cell Count” value [4] was 179 and 187 and the “Population Apoptotic (%)” value [5] was 7.14% and 20%. The “Population Fragmented Nuclei (%)” value [5] was 7.17% and 4.5%, the “Population Healthy Nuclei (%)” value [5] was 87.25% and 88% and the “Population Hoechst High Intensity Objects (%)” value [5] was 0%. The “Population Membrane Permeable-Phenotype (%)” value [5] was 0.91% and 2.27%, the “Population Mitochondria Different-Phenotype (%)” value [5] was 9.13% and 3.98% and the “Population Mitotic Cells (%)” value [5] was 92.86% and 80%. The “Population Normal (%)” value [5] was 100%, the “Population Pyknosed Nuclei (%)” value [5] was 5.58% and 7.5% and the “Population Tubulin-Different-Phenotype (%)” value [5] was 5.48% and 13.64%. The “Total Cell Count” value [5] was 251 and 200, the “Population Apoptotic (%)” value [6] was 21.05% and 50% and the “Population Fragmented Nuclei (%)” value [6] was 12.39% and 11.11%. For the same compound, the “Population Healthy Nuclei (%)” value [6] was 78.9% and 84.44%, the “Population Hoechst High Intensity Objects (%)” value [6] was 0% and the “Population Membrane Permeable-Phenotype (%)” value [6] was 1.74% and 4.21%. The “Population Mitochondria Different-Phenotype (%)” value [6] was 6.4% and 3.68%, the “Population Mitotic Cells (%)” value [6] was 78.95% and 50% and the “Population Normal (%)” value [6] was 100%. The “Population Pyknosed Nuclei (%)” value [6] was 8.72% and 4.44%, the “Population Tubulin-Different-Phenotype (%)” value [6] was 19.19% and 32.11% and the “Total Cell Count” value [6] was 218 and 225.
